The target in data set [1] is T1, Giardia lamblia carbamate kinase (glCK) (Giardia intestinalis, UniProt A8BB85).
T1 sequence (A8BB85 1-316): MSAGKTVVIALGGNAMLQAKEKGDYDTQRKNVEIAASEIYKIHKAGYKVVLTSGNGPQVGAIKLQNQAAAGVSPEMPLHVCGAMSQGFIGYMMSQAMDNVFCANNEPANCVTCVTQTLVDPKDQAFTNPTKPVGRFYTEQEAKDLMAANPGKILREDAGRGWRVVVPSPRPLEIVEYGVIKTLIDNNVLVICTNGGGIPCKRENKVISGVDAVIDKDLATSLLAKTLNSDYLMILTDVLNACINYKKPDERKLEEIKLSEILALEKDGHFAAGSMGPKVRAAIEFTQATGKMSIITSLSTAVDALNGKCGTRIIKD
Put plainly: Luminescence-based carbamate kinase assay in 1536-well format. Format: biochemical. To be noted: for Efficacy (% Inhibition): maximal response of the fitted curve, luminescence assay. The gist of the method: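 Reaction was started with ADP/carbamoyl phosphate (final 150 µM) plus ATPLite and run 20 min at room temperature before the luminescence read. Data were normalized to DMSO and no-enzyme wells, pattern-corrected, and Hill-fitted for IC50 and efficacy.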

Data set [2] addresses T2, glCK (Giardia intestinalis, UniProt A8BB85).
T2 sequence (A8BB85 1-316): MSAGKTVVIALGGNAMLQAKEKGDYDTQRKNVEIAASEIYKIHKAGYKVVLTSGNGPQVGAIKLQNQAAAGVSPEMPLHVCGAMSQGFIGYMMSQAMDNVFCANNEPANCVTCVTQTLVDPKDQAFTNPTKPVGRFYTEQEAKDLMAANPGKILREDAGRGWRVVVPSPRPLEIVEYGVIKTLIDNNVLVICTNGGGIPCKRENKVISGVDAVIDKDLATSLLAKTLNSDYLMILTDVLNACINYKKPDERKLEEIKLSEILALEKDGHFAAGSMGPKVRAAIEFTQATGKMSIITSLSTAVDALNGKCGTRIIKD
As to the kind of experiment: Absorbance-based carbamate kinase assay. Format: biochemical, Giardia lamblia. A digest of the protocol: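 Coupled absorbance assay at room temperature. glCK in 20 mM Tris-HCl pH 7.5 was preincubated 15 min with test compound (final 0.002, 0.02, 0.2, 1, 2, 20, 200 μM; enzyme final 5 nM). It was then added to substrate mix (ADP, carbamoyl phosphate, final 40 µM; 30 mM MgCl2, glucose, NADP, hexokinase, G6P dehydrogenase). NADPH was followed at 340 nm, and IC50 was derived from initial velocities.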

For data set [3], the system named is Giardia. As to conditions: maximum screening concentration of 38.3 µM; cited from earlier work.
Data set [4] has as its system Giardia infection. To be noted: cited from earlier work.
The test system of data set [5] is giardiasis. To be noted: giardiasis standard of care; cited from earlier work.
Substrate in data set [6]: Nc1ncnc2c1ncn2[C@@H]1O[C@H](COP(=O)(O)OP(=O)(O)O)[C@@H](O)[C@H]1O
As to the kind of experiment: Steady-state kinetics of glCK, luminescence assay in 384-well format. Format: biochemical, Giardia lamblia. To be noted: other: room temperature, substrate of glCK; pH 8.0.

Setting [7] is: IC50 Luminescence Assay, Table 3, secondary assay comparison.

Structures can show the parent of a compound that is named as a salt. Where two headings read alike, the source gives them in different places. A value given as a limit tells only on which side of the number the result lay.

As for `Oc1cc2c(cc1O)[C@H]1c3ccccc3CN[C@@H]1CC2` (racemic) [Dihydrexidine hydrochloride], the “Efficacy (% Inhibition)” value in data set [1] is given as 82.9%.
`O=C(O)Cc1ccc(O)c(O)c1` [3,4-Dihydroxyphenylacetic acid]: the results for the IC50 in data set [1] (setting [7]) and in data set [2] were 6510 nM and 11700 nM, respectively. Moreover, the “Efficacy (% Inhibition)” value in data set [1] was 80.2%.
The corresponding values for `CC(C)(C)C(=O)OCOP(=O)(COCCn1cnc2c(N)ncnc21)OCOC(=O)C(C)(C)C` [Adefovir dipivoxil] are 16300 nM, > 200000 nM and 83.6%.
The matching figures for `CN1CCc2cccc3c2[C@H]1Cc1ccc(O)c(O)c1-3` [Apomorphine hydrochloride hemihydrate]: 3260 nM, > 200000 nM and 89.4%.
On to `OC[C@H]1O[C@H]([S-])[C@H](O)[C@@H](O)[C@@H]1O.[Au+]` [Aurothioglucose], for which the “Efficacy (% Inhibition)” value in data set [1] came to 81.2%.
On the same count and under the same terms, with `CCOC(=S)SSC(=S)OCC` [Bis(ethylxanthogen)] the figure was 82.3%.
Regarding `O=C1C2CC=CCC2C(=O)N1SC(Cl)(Cl)Cl` (stereo not drawn) [Captan], the IC50 in data set [1] (setting [7]) was 2590 nM; in data set [2] it was 470 nM. In addition, the “Efficacy (% Inhibition)” value in data set [1] is recorded as 88.6%.
With `C[C@@](Cc1ccc(O)c(O)c1)(NN)C(=O)O` [Carbidopa], the IC50 in data set [1] (setting [7]) was 5800 nM; in data set [2] it was > 200000 nM. Besides, the “Efficacy (% Inhibition)” value in data set [1] is given as 79.4%.
Turning to `N.N.[Cl][Pt][Cl]` [Cisplatin], in data set [1], the “Efficacy (% Inhibition)” value is reported as 88.2%.
Consider `CCN(CC)C(=S)SSC(=S)N(CC)CC` [Disulfiram], for which the “activity in Giardia killing screen (>30% reduction in ATP content)” value (shortened to “activity … (>30% reduction in ATP content)”) in data set [3] was “active”. The figures for the IC50 in data set [1] (setting [7]) and in data set [2] were 580 nM and 1390 nM, respectively. For the same molecule, in data set [1], the “Efficacy (% Inhibition)” value came to 90.5%. The “anti-giardial activities in a mouse model” value in data set [4] is listed as “anti-giardial activities”.
Consider `CCN(CC)C(=S)S` [Ditiocarb], for which the “activity … (>30% reduction in ATP content)” value in data set [3] is reported as “active”. Besides, the “Efficacy (% Inhibition)” value in data set [1] was found to be 77.7%.
For `Oc1ccc(C2CNCCc3c2cc(O)c(O)c3Cl)cc1` (stereo not drawn) [Fenoldopam], the “Efficacy (% Inhibition)” value in data set [1] came to 84.5%.
For the molecule `O=C(O)c1cc(O)c(O)c(O)c1` [Gallic acid], the IC50 in data set [1] (setting [7]) was 650 nM; in data set [2], 11400 nM. Besides, the “Efficacy (% Inhibition)” value in data set [1] is 89.2%.
On to `O=C([O-])c1ccccc1-c1c2cc(Br)c(=O)cc-2oc2[c]([Hg+])c([O-])c(Br)cc12.[Na+].[Na+].[OH-]` [Mercurochrome], for which the “Efficacy (% Inhibition)” value in data set [1] amounted to 93.8%. The IC50 was 2060 nM in data set [1] (read-out: IC50 Luminescence Assay, Table 3, secondary assay comparison) and 220 nM in data set [2] (read-out: IC50 Absorbance Assay, 5 nM glCK, inhibitor up to 200 μM).
Take `Oc1cccc(O)c1O` [Pyrogallol]: the IC50 was 16300 nM in data set [1] (setting [7]) and 2700 nM in data set [2]. Also, the “Efficacy (% Inhibition)” value in data set [1] is listed as 77.4%.
The corresponding values for `O=C(O)[C@@H](S)[C@@H](S)C(=O)O` [Succimer] are 650 nM, 540 nM and 85.5%.
As to `CN(C)C(=S)SSC(=S)N(C)C` [Thiram], the “activity … (>30% reduction in ATP content)” value in data set [3] is “active”. In addition, the IC50 turned out to be 4100 nM in data set [1] (IC50, values of the running text, chelator class); 4110 nM in data set [1] (setting [7]); 640 nM in data set [2]. Also, the “Efficacy (% Inhibition)” value in data set [1] worked out at 92.3%. The “anti-giardial activities in a mouse model” value in data set [4] is reported as “anti-giardial activities”.
As for `Cc1ncc([N+](=O)[O-])n1CCO` [metronidazole], the “single course cure rates” value in data set [5] is 80–95%.
For the molecule `CCS(=O)(=O)CCn1c([N+](=O)[O-])cnc1C` [tinidazole], the “single course cure rates” value in data set [5] is listed as 80–95%.

B1: glCK (Giardia lamblia ATCC 50803) (protein)
chain: MSAGKTVVIALGGNAMLQAKEKGDYDTQRKNVEIAASEIYKIHKAGYKVVLTSGNGPQVGAIKLQNQAAAGVSPEMPLHVCGAMSQGFIGYMMSQAMDNVFCANNEPANCVTCVTQTLVDPKDQAFTNPTKPVGRFYTEQEAKDLMAANPGKILREDAGRGWRVVVPSPRPLEIVEYGVIKTLIDNNVLVICTNGGGIPCKRENKVISGVDAVIDKDLATSLLAKTLNSDYLMILTDVLNACINYKKPDERKLEEIKLSEILALEKDGHFAAGSMGPKVRAAIEFTQATGKMSIITSLSTAVDALNGKCGTRIIKD
Take B1: the Michaelis-Menten constant (Km) in data set [6] came out at 58.3 ± 2.4 µM.
